Data published in publication PMC6368478 (ACS infectious diseases, 2018).

Experiments:
Sts-1HP [1] = molecular target: T1, Sts-1HP (Homo sapiens, UniProt Q8TF42); assay: OMFP fluorescence phosphatase assay, 1,536-well HTS; type: biochemical; settings: for Averaged Max. Response (%): LOPAC pilot screen, 5.8 μM nominal concentration, triplicate, OMFP substrate
[2] = read-out: Counterscreen IC50; compound added after NaOH stop, 10-point titration
In short: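 Same reagents and protocol as the primary OMFP screen: Sts-1HP at 750 ng/mL final in 30 mM Tris HCl, 75 mM NaCl, 1 mM EDTA, 1 mM DTT; OMFP 50 μM final; 20 min at room temperature in the dark; stopped with NaOH (100 mM final). Test compound is added after the NaOH stop. Fluorescence read; 10-point 3-fold titration in triplicate. IC50 comes from a four-parameter sigmoidal fit with adjustable baseline.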

Sts-1HP Y596F = Sts-1HP Y596F (Homo sapiens, UniProt Q8TF42, Y607F); assay: pNPP inhibition analysis of Sts-1HP mutant; type: biochemical
In short: (§1)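 Mutant Sts-1HP is expressed in E. coli BL21(DE3) and purified. Assay uses 20 mM Tris (pH 7.5), 150 mM NaCl, 5 mM MgCl2 and 1 mM βME with varying pNPP, following pNP release at 405 nm. Initial rates (<10% completion) are measured at several fixed inhibitor concentrations, with controls for compound optical interference, in triplicate. Ki is derived from Km in the presence of inhibitor via a Lineweaver-Burk competitive fit.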

PTP-1B = molecular target: T2, PTP-1B (Homo sapiens, UniProt P18031); assay: pNPP inhibition analysis, selectivity; type: biochemical; settings: for Selectivity: more active against Sts-1 than PTP1B: from Ki values, Table 4
T2 sequence (P18031 1-435): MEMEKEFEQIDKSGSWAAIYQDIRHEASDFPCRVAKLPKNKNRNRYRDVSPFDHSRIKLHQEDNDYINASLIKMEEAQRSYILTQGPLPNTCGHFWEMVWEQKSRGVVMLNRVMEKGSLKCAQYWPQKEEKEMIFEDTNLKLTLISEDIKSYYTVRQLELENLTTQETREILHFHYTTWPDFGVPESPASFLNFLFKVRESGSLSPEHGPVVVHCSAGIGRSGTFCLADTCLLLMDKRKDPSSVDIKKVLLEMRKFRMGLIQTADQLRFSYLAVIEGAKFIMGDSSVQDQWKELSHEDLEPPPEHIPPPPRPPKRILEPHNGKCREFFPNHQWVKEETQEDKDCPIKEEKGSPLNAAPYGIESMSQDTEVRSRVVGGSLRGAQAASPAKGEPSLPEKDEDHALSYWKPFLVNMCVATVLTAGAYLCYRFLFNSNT

Sts-1HP W494F = Sts-1HP W494F (Homo sapiens, UniProt Q8TF42, W505F); assay: pNPP inhibition analysis of Sts-1HP mutant; type: biochemical
In short: as §1

Sts-1HP W494H = Sts-1HP W494H (Homo sapiens, UniProt Q8TF42, W505H); assay: pNPP inhibition analysis of Sts-1HP mutant; type: biochemical
In short: as §1

Sts-1HP [3] = molecular target: T1, Sts-1HP; assay: pNPP absorbance phosphatase assay, inhibition analysis; type: biochemical; settings: for Ki Ratio: Ki of construct / Ki of wild-type Sts-1HP, wild-type; for Mode of inhibition: double reciprocal plots, several inhibitor concentrations
SHP1 = SHP1 (Homo sapiens, UniProt P29350); assay: pNPP inhibition analysis, selectivity; type: biochemical; settings: for Selectivity: more active against Sts-1 than SHP1: from Ki values, Table 4
Sts-1HP W494L = Sts-1HP W494L (Homo sapiens, UniProt Q8TF42, W505L); assay: pNPP inhibition analysis of Sts-1HP mutant; type: biochemical
In short: as §1

Sts-1HP Y596L = Sts-1HP Y596L (Homo sapiens, UniProt Q8TF42, Y607L); assay: pNPP inhibition analysis of Sts-1HP mutant; type: biochemical
In short: as §1

Sts-1 = settings: cited from earlier work

Chain of SHP1 (P29350 whole entry): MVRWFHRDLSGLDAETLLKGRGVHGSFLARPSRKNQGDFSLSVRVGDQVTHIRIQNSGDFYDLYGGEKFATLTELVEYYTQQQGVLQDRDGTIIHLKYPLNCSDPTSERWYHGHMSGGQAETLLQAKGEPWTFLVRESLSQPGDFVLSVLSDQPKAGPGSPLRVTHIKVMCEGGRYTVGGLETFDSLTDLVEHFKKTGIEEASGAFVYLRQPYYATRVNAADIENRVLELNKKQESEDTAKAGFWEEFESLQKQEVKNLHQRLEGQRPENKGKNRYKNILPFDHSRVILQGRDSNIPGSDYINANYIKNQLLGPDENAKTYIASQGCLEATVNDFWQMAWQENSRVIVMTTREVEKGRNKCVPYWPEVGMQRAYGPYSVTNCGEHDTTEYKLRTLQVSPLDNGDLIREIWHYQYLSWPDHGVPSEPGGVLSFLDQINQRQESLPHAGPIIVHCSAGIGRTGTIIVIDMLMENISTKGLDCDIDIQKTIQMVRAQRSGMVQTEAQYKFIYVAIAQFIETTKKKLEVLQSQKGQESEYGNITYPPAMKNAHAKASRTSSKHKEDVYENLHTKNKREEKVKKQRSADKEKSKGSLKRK
T1 sequence (Q8TF42 384-647 limits assumed): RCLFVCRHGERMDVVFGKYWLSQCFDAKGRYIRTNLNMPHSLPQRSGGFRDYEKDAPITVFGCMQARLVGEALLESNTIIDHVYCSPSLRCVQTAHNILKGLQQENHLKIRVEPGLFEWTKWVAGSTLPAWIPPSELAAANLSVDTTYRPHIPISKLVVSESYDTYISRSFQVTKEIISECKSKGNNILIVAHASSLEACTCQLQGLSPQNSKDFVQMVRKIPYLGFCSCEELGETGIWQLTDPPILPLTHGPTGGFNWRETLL
Chain of Sts-1HP Y596L (Q8TF42 384-647 Y607L): as the sequence (Q8TF42 384-647 limits assumed) above, with Y224L counted along it
Chain of Sts-1HP W494F (Q8TF42 384-647 W505F): as the sequence (Q8TF42 384-647 limits assumed) above, with W122F counted along it
Chain of Sts-1HP W494L (Q8TF42 384-647 W505L): as the sequence (Q8TF42 384-647 limits assumed) above, with W122L counted along it
Chain of Sts-1HP W494H (Q8TF42 384-647 W505H): as the sequence (Q8TF42 384-647 limits assumed) above, with W122H counted along it
Chain of Sts-1HP Y596F (Q8TF42 384-647 Y607F): as the sequence (Q8TF42 384-647 limits assumed) above, with Y224F counted along it

Row | Averaged Max. Response (%) (Sts-1HP [1]) | IC50 (Sts-1HP [1]) [µM] | Structure (SMILES) | IC50 [2] [µM] | also measured
1 | 89.95 | – | O=C(O)C1=CC(=C(c2ccc(O)c(C(=O)O)c2)c2ccc(O)c(C(=O)O)c2)C=CC1=O [Aurintricarboxylic Acid] | – | –
2 | – | 1 | COc1cc(-c2ccc(/N=N/c3ccc4c(S(=O)(=O)O)cc(S(=O)(=O)O)c(N)c4c3O)c(OC)c2)ccc1/N=N/c1ccc2c(S(=O)(=O)O)cc(S(=O)(=O)O)c(N)c2c1O [Chicago Sky Blue] | > 14.5 | –
3 | – | 0.92 | Nc1c(/N=N/c2ccc(-c3ccc(/N=N/c4cc(S(=O)(=O)O)c5ccccc5c4N)cc3)cc2)cc(S(=O)(=O)O)c2ccccc12 [Congo Red] | > 14.5 | Ki (Sts-1HP Y596F): 0.23 ± 0.02 µM; Ki (PTP-1B): 1.47 ± 0.34 µM; Selectivity: more active against Sts-1 than PTP1B (PTP-1B): approximately 20 fold; Ki (Sts-1HP W494F): 1.42 ± 0.32 µM; Ki (Sts-1HP W494H): 1.07 ± 0.03 µM; Ki (Sts-1HP [3]): 0.079 ± 0.02 µM; Ki Ratio (Sts-1HP [3]): 1; Mode of inhibition (Sts-1HP [3]): competitive inhibition; Ki (SHP1): 3.88 ± 0.59 µM; Selectivity: more active against Sts-1 than SHP1 (SHP1): ~50 fold; Ki (Sts-1HP W494L): 1.46 ± 0.13 µM; Ki (Sts-1HP Y596L): 0.94 ± 0.05 µM
4 | – | 4.7 | CN(C)[C@@H]1C(O)=C(C(N)=O)C(=O)[C@@]2(O)C(O)=C3C(=O)c4c(O)ccc(Cl)c4[C@@H](O)[C@H]3C[C@@H]12 [Demeclocycline] | > 14.5 | –
5 | 45.03 | 4.1 | C[C@H]1c2cccc(O)c2C(=O)C2=C(O)[C@]3(O)C(=O)C(C(N)=O)=C(O)[C@@H](N(C)C)[C@@H]3[C@@H](O)[C@@H]21 [Doxycycline] | > 14.5 | Ki (Sts-1HP Y596F): 390 ± 40 µM; Selectivity: more active against Sts-1 than PTP1B (PTP-1B): more than 200 fold; Ki Doxycycline (PTP-1B; pNPP substrate): No Inhibition; Ki (Sts-1HP W494F): 1420 ± 110 µM; Ki (Sts-1HP W494H): 1480 ± 90 µM; Ki (Sts-1HP [3]): 99 ± 19 µM; Ki Ratio (Sts-1HP [3]): 1; Mode of inhibition (Sts-1HP [3]): competitive inhibition; Selectivity: more active against Sts-1 than SHP1 (SHP1): more than 200 fold; Ki Doxycycline (SHP1; pNPP substrate): No Inhibition; Ki (Sts-1HP W494L): 730 ± 40 µM; Ki (Sts-1HP Y596L): 490 ± 50 µM
6 | – | 3.1 | Cc1cc(-c2ccc(/N=N/c3ccc4c(S(=O)(=O)O)cc(S(=O)(=O)O)c(N)c4c3O)c(C)c2)ccc1/N=N/c1ccc2c(S(=O)(=O)O)cc(S(=O)(=O)O)c(N)c2c1O [Evans Blue] | 23.6 | Ki (Sts-1HP [3]): 0.39 ± 0.11 µM
7 | 44.44 | – | O=c1cc(O)cc(/C=C/c2ccc(O)c(O)c2)o1 [Hispidin] | – | –
8 | 57.45 | – | C[C@](N)(Cc1ccc(O)c(O)c1)C(=O)O [L-α-methyl DOPA] | – | –
9 | – | 1.8 | C=C1c2c(Cl)ccc(O)c2C(=O)C2=C(O)[C@]3(O)C(=O)C(C(N)=O)=C(O)[C@@H](N(C)C)[C@@H]3[C@@H](O)[C@H]12 [Meclocycline] | > 14.5 | –
10 | – | 0.67 | C=C1c2cccc(O)c2C(=O)C2=C(O)[C@]3(O)C(=O)C(C(N)=O)=C(O)[C@@H](N(C)C)[C@@H]3[C@@H](O)[C@H]12 [Methacycline] | > 14.5 | Ki (Sts-1HP [3]): 326 ± 35 µM
11 | 32.59 | – | CN(C)c1ccc(O)c2c1C[C@H]1C[C@H]3[C@H](N(C)C)C(O)=C(C(N)=O)C(=O)[C@@]3(O)C(O)=C1C2=O [Minocycline] | – | –
12 | 44.94 | – | O=c1c(O)c(-c2ccc(O)cc2O)oc2cc(O)cc(O)c12 [Morin] | – | –
13 | – | – | O=C(Nc1ccc(C(=O)Nc2ccc(C(=O)Nc3ccc(S(=O)(=O)O)c4cc(S(=O)(=O)O)cc(S(=O)(=O)O)c34)cc2)cc1)Nc1ccc(C(=O)Nc2ccc(C(=O)Nc3ccc(S(=O)(=O)O)c4cc(S(=O)(=O)O)cc(S(=O)(=O)O)c34)cc2)cc1 [NF-279] | > 29 | –
14 | – | – | CN(C)[C@@H]1C(O)=C(C(N)=O)C(=O)[C@@]2(O)C(O)=C3C(=O)c4c(O)cccc4[C@@](C)(O)[C@H]3[C@H](O)[C@@H]12 [Oxytetracyline] | > 14.5 | –
15 | – | 17.6 | O=C1C(=NNc2ccc(S(=O)(=O)O)cc2)C(c2ccc([N+](=O)[O-])cc2)=NN1c1ccccc1 [PHPS1, 4-[2-[1,5-dihydro-3-(4-nitrophenyl)-5-oxo-1-phenyl-4H-pyrazol-4-ylidene]hydrazinyl]-benzenesulfonic acid] | – | Ki (Sts-1): 1 µM
16 | – | – | Cc1nc(N=Nc2cc(S(=O)(=O)O)c3cc([N+](=O)[O-])cc(S(=O)(=O)O)c3c2)c(COP(=O)(O)O)c(C=O)c1O [PPNDS] | > 29 | –

Row | Structure (SMILES) | Averaged Max. Response (%) (Sts-1HP [1]) | IC50 (Sts-1HP [1]) [µM] | IC50 [2] [µM] | also measured
17 | NC(Cc1cc(O)c(O)cc1O)C(=O)O (racemic) [6-Hydroxy-DL-DOPA] | 64.86 | – | – | –
18 | CN(N=O)c1cc(O)ccc1O [Dephostatin] | 43.47 | – | – | –
19 | CN(N=O)c1ccc(O)c(O)c1 [Methyl-3,4-Dephostatin] | 46.07 | – | – | –
20 | Nc1c(S(=O)(=O)O)cc(Nc2ccc(Nc3nc(Cl)nc(Nc4cccc(S(=O)(=O)O)c4)n3)c(S(=O)(=O)O)c2)c2c1C(=O)c1ccccc1C2=O [Reactive Blue 2] | 58.99 | – | – | –
21 | CN(C)[C@@H]1C(O)=C(C(N)=O)C(=O)[C@@]2(O)C(O)=C3C(=O)c4c(O)cccc4[C@@](C)(O)[C@H]3C[C@@H]12 [Tetracycline] | – | 1.9 | > 14.5 | Ki (Sts-1HP [3]): 199 ± 20 µM
